CRFBP-R2 block: antagonists of CRF-BP/CRF-R2 complex, primary screen, cell-based, HEK293, calcium dye fluorescence, uHTS. CRF-induced calcium fluorescence. inhibition, % at 11.8 µM. 350,000 tested, 0.59% active;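 active = inhibition of the ligand-induced calcium signal above about 50% at the single tested concentration, limit read from the data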
Tn7 DDE FP: inhibitors of Tn7 peptide binding to fibrin DD(E), primary screen, biochemical, fluorescence polarization, human fibrin, Tn7 probe; Fibrinogen beta chain (Homo sapiens), P02675; FP displacement of FITC-Tn7 peptide from fibrin DD(E); 0% = median of compound wells per plate; inhibition, % at 8.3 µM; 370,000 tested, 0.13% active; AID 720508, 2013;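 active = inhibition above the mean of compounds falling within the control limits plus 3 SD of them, cut at about 14% in these data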;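 also: 0% = plate median of compound wells and 100% = 10 µM Aha-Tn7 peptide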
Target sequence (P02675 whole entry, looked up): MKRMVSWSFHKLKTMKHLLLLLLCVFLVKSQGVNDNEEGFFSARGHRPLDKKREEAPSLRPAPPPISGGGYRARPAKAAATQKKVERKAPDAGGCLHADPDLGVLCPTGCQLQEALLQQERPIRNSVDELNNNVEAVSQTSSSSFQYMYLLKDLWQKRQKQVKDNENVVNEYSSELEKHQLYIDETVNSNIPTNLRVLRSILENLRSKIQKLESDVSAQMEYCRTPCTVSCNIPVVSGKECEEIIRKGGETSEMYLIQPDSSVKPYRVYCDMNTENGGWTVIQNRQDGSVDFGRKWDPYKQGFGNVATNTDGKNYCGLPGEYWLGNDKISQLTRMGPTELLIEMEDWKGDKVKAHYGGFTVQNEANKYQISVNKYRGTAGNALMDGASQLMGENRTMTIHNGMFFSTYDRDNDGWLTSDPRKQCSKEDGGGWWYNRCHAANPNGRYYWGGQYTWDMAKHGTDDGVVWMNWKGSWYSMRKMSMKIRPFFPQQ
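Assay system: Fibrin-DD(E) protein isolated from polymerized human fibrin clots; read-out basis: percent inhibition; medium: Tris/NaCl/CaCl2 buffer, pH 7.8; signal: FP measurement; incubation: 10 min plus 3 h, room temperature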
Cardiac RTF inh: cardiac RTF calcium sensitivity inhibitors, primary screen, biochemical, IANBD-TnC fluorescence, EC70 calcium; Troponin I, cardiac muscle (Homo sapiens) + Troponin T, cardiac muscle (Homo sapiens) + …; IANBD-labeled cardiac RTF, Ca2+ fluorescence; inhibition, % at 7.15 µM; 340,000 tested, 0.12% active; AID 493244, 2011;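 active = inhibition above the mean inhibition of all tested compounds plus 3 SD, cut at about 17% in these data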;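 also: assay run at fixed EC70 calcium of 1.6 mM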
CRFBP-R2 agonist: agonists of CRF-BP/CRF-R2 complex, primary screen, cell-based, HEK293, calcium dye fluorescence, uHTS | CRF-binding protein / CRF receptor 2 complex (human) | calcium dye fluorescence (FLIPR); percent of saturating CRF peptide response | activation, % at 13.2 µM | 350,000 tested, 0.46% active | AID 588473, 2011;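 active = activation of at least 50%, plus an integration ratio under a set limit after plate pattern correction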;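 also: plate controls were neutral control wells without compound for no effect and CRF at EC100 for full effect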
DDE Tn6 FP inh: inhibitors of Tn6 peptide binding to fibrin DD(E), primary screen, biochemical, fluorescence polarization, human fibrin, Tn6 probe. Fibrinogen beta chain (Homo sapiens), P02675. Fibrin DD(E) TRITC-Tn6 fluorescence polarization displacement. inhibition, % at 8.3 µM. 370,000 tested, 0.21% active. AID 720509, 2013;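 active = inhibition above a per-campaign cutoff: mean of compounds within control limits plus 3 SD, cut at about 15% in these data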;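 also: 0% = median of all compound wells on the plate and 100% = blocking peptide control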
RTF Ca sens act: cardiac RTF calcium sensitivity activators, primary screen, biochemical, IANBD-TnC fluorescence, EC20 calcium. 340,000 tested, 0.24% active. IANBD-labeled TnC RTF fluorescence at EC20 calcium; 0% EC20 calcium, 100% full calcium. activation, % at 7.2 µM. AID 493008, 2010;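 active = activation above the mean over all tested compounds plus 3 SD, cut at about 30% in these data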;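 also: rise in fluorescence read as greater calcium sensitivity of cardiac thin filaments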
An asterisk follows results filed as active; . = no result shown. This is a sample that favours compounds with a hit; in the whole collection about 1.4% have one here.

SMILES	CRFBP-R2 block	Tn7 DDE FP	Cardiac RTF inh	CRFBP-R2 agonist	DDE Tn6 FP inh	RTF Ca sens act
Cc1ccc(-n2c(SCC(=O)Nc3ccc(OCc4ccccc4)cc3)nnc2-c2ccco2)cc1	.	4.3	.	.	0.1	.
Cc1cc(C)n2c(SCCC(C)C)nnc2n1	-5.4	14.9*	-4.5	-1.4	0.3	3.8
COc1ccc(C)cc1-n1c(SCC(=O)N2CCOCC2)nc2ccccc2c1=O	-11.4	9.0	.	-0.9	-5.5	.
O=C(Cc1cccs1)N1CCN(S(=O)(=O)c2cc(Cl)ccc2Cl)CC1	9.0	1.2	-3.5	-0.2	1.7	50.7*
O=S(=O)(Nc1nc2ccccc2s1)c1ccc(Cl)s1	58.4*	4.2	-6.1	-0.2	-5.2	-10.9
CCCCCCCCCOC(=O)C[n+]1csc(CCO)c1C	111.1*	-1.6	-2.7	0.2	4.0	-2.9
CN(c1ccccc1)S(=O)(=O)c1cccc(NC(=O)COc2cccc([N+](=O)[O-])c2)c1	51.5*	-0.7	-10.5	-2.9	0.6	3.1
COCC1CCN(Cc2nc(-c3ccc4c(c3)OCO4)no2)C1 (stereo not given)	-162.5	-3.7	-12.5	202.7*	-0.1	6.3
COc1ccc(NC(=O)c2cc(-c3ccccc3OC)on2)cc1	54.5*	4.6	1.4	-0.1	6.4	-2.1
C=CCN1C(c2cccc(C(F)(F)F)c2)=CS/C1=C(\C#N)c1nnc(N2CCOCC2)n1-c1ccccc1	-15.8	-3.0	.	57.7*	-0.3	.
Cc1cc2nc(/C(C#N)=C\c3ccc(-c4ccccc4C(=O)O)o3)[nH]c2cc1C	-63.3	2.7	-43.5	100.1*	6.9	52.5*
CCOC(=O)c1ccc(/C=C2/C=C(c3ccccc3)N(c3ccc(Cl)c(C(=O)O)c3)C2=O)cc1	-171.1	-2.1	-13.8	95.5*	-2.8	10.8
COc1ccc(O)c(C(=O)c2cnc3c(c2)c(=O)[nH]c(=O)n3C)c1	1.7	2.5	-10.7	-5.5	-6.7	3.2
Cc1ccccc1CC(=O)Nc1nnc(-c2cccnc2)s1	.	-3.6	.	.	2.4	.
CCOc1ccc(C2C=C(c3ccc(C)cc3)Nc3nnnn32)cc1 (stereo not given)	-29.7	-5.1	-76.2	69.4*	0.0	54.2*
Cc1cc(-c2cc(NC=O)c3ncc(-c4cccc(C(=O)NCCN(C)C)c4)n3c2)cc(C)c1O	.	-1.1	.	.	-5.5	.
CC1C/C(=N\NC(=O)c2ccc([N+](=O)[O-])cc2)CC(C)(C)C1 (stereo not given)	71.7*	3.4	-6.8	4.9	1.5	-2.8
CC1CCN(c2ccc3c(c2)S(=O)(=O)c2cccc(C(=O)NCc4cccc(F)c4)c2C3=O)CC1	-29.0	-8.5	-98.5	91.8*	-8.3	164.4*
O=C(COC(=O)C1(c2ccccc2F)CCCC1)NCc1ccc2c(c1)OCO2	9.4	2.8	1.9	0.5	-4.5	-3.3
CC1(c2ccc(OC(F)F)cc2)NC(=O)N(CC(=O)Nc2ccccc2)C1=O (stereo not given)	-33.7	-4.8	-5.0	76.1*	3.1	4.7
Cc1ccc(CN2CC(=O)N3[C@H]4c5cc(C)ccc5OC[C@@H]4[C@H](c4ccccc4)[C@]3(C)C2=O)cc1	-11.1	4.0	6.0	1.2	-2.3	-5.1
COCCn1c(=O)[nH]c(=O)c2cc(C(=O)c3cc(Cl)ccc3O)cnc21	-8.9	.	6.2	99.2*	.	0.6
COCCNC(=O)c1c(N)[nH]c(C(=O)c2ccc(Br)cc2)c1-c1ccc(Br)cc1	.	6.0	.	.	2.8	.
Fc1ccccc1CSc1nnnn1-c1ccc2c(c1)OCO2	57.5*	-5.6	-3.2	0.7	-6.2	1.8
O=C(O)c1ccc(N=NNc2cccc([N+](=O)[O-])c2)cc1	3.9	-0.4	9.7	-1.5	-4.8	0.6
SMILES	CRFBP-R2 block	Tn7 DDE FP	Cardiac RTF inh	CRFBP-R2 agonist	DDE Tn6 FP inh	RTF Ca sens act
CC(C)CC(C(=O)Nn1cnnc1)N1C(=O)c2ccccc2C1=O (stereo not given)	58.9*	-3.6	11.1	0.1	-5.5	-3.1
O=C(CCC(=O)c1ccc(Br)cc1)Nc1cccnc1	14.7	5.9	6.9	2.5	3.3	3.6
O=C(Cc1cccs1)Nc1nc2c(ccc3ccccc32)s1	53.2*	-0.5	-2.2	8.1	-15.1	-1.7
COc1cccc(CSc2nnc(C(F)(F)F)n2Cc2ccc(F)cc2)c1	64.3*	-9.8	5.7	-1.5	-2.3	1.7
CC(=O)c1c(C)c2c(n1CCN(C)C)CCCC2	21.3	-3.1	7.2	62.2*	-7.1	-2.6
CCOC1=C2[C@@H](CN(S(=O)(=O)c3ccc(C)cc3)[C@H]2c2cccc3ccccc23)[C@H]2C(=O)N(CC)C(=O)[C@H]2C1	.	1.3	.	.	0.0	.
CN(C)c1ccc(NC(=S)Nc2ccc3c(c2)c(=O)n(C)n3-c2ccc(C(C)(C)C)cc2)cc1	.	3.5	.	.	-2.6	.
O=Cc1cn(-c2ccccc2)nc1-c1ccc2c(c1)OCCO2	61.1*	-3.9	-19.1	5.3	4.7	9.9
Cc1ccc(-n2nnnc2SCc2nnc(-c3ccccc3Br)o2)c(C)c1	86.6*	-5.5	0.7	-1.1	-4.7	1.1
CC(C)CN(CC(C)C)C(=S)NC1CCCCC1	54.7*	-6.4	4.7	-1.6	-8.5	4.5
CCOC(=O)[C@]12CCCC=C1N(CCCOC)C(=O)[C@@H]2CC(=O)NCc1cccc(C(F)(F)F)c1	.	-5.6	.	.	-7.1	.
Cc1ccc2c(c1)C1CS(=O)(=O)N(CCc3ccccc3)C(=O)N1C2 (stereo not given)	.	-2.7	.	.	-2.7	.
COc1ccc(Nc2nnc(SCC(=O)N(CC(C)C)C3CCS(=O)(=O)C3)s2)cc1 (stereo not given)	6.5	1.7	.	0.2	-6.9	.
CCOC(=O)CNC(=O)CSc1nc(Cc2cccs2)nc2ccccc12	5.7	3.8	3.3	-0.1	-7.6	6.7
Cc1cc(C)nc(/N=C(\N)Nc2ccc(OCc3ccccc3)cc2)n1	14.3	-7.7	-11.0	124.4*	0.4	3.1
O=C(CSc1nnc(Cc2cccs2)n1-c1ccc(Cl)cc1)Nc1ccc(OCc2ccccc2)cc1	.	7.8	.	.	1.7	.
COc1ccc(Oc2c(Cl)cnn(-c3ccc(C(C)C)c(C)c3)c2=O)cc1	.	0.9	.	.	4.4	.
O=[N+]([O-])c1ccc2[nH]c(=S)sc2c1	58.5*	5.3	8.0	37.4	4.6	4.8
COc1cc(/C=C2\SC(=O)N(c3ccccc3Cl)C2=O)cc([N+](=O)[O-])c1O	87.7*	-0.4	9.0	-0.7	-3.1	-3.4
CCCS(=O)(=O)NC(=O)C1(C)CCCN(C(=O)c2cccnc2Oc2ccccc2)C1 (stereo not given)	.	4.2	.	.	6.5	.
COC(=O)[C@H]1C[C@]2(C(/C=C(\C)CCC=C(C)C)S(=O)(=O)c3ccccc3)c3ccccc3N[C@H]2N1 (stereo not given in full)	.	3.2	.	.	3.5	.
COCCCNC(=O)C[C@H]1C[C@@]2(C(=O)OC)C(=C[C@H](C3CCCC3)O[C@@H]2C)N(CCc2ccc(OC)c(OC)c2)C1=O	.	-3.0	.	.	1.3	.
Cc1onc(-c2c(F)cccc2Cl)c1C(=O)N1CCSCC1	11.6	-5.0	.	-1.7	7.7	.

Screening data deposited in PubChem by several laboratories.
